pKi: −log10 of the molar value.

Broadly, the pKi is −log10 of the Ki, conventionally taken in molar units. A higher pKi goes with a small Ki.

The test system of one data set is Brain. Nature of the data set: Biodistribution in Sprague-Dawley rat whole brain at 1 to 3 MBq, iv after 2 mins by gamma counting. It is filed as ADME, organism-based. As to conditions: in vivo. Summed up: (§1)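 Tracer formulated in Dulbecco's PBS and given iv, about 1–3 MBq at 10 MBq/mL, under 4% isoflurane, to naive rats (n = 3). Animals were killed at set times after injection. Brain was dissected into regions including striatum and olfactory bulbs, and activity was counted by gamma counter. Values are % id/g, and regional ratios were taken between times or regions.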

A short description of data set [1]: Metabolic stability in Sprague-Dawley rat brain assessed as compound remaining at 1 to 3 MBq, iv after 60 mins by HPLC analysis. It is filed as ADME, organism-based. As to conditions: read-out: Stability. In short, it runs like this:
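Radiotracer was injected iv into rats. Brain and plasma were sampled at 10, 30 and 60 min post injection to follow metabolic fate. Brain radioactivity at 60 min is expressed as % parent tracer remaining.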

Data set [2] in a line: Ratio of drug uptake in striatum in Sprague-Dawley rat at 1 to 3 MBq, iv after 2 mins to drug uptake in striatum in Sprague-Dawley rat at 1 to 3 MBq, iv after 30 mins. As to conditions: in vivo.
A short description of data set [3]: Ratio of drug uptake in olfactory bulb to striatum in Sprague-Dawley rat at 1 to 3 MBq, iv after 30 mins by gamma counting. As to conditions: in vivo, 0.5 h.
The test system of another data set is Rattus norvegicus. Nature of the data set: Biodistribution in Sprague-Dawley rat olfactory bulbs at 1 to 3 MBq, iv after 30 mins by gamma counting. It is filed as ADME, organism-based, Olfactory bulb. As to conditions: in vivo, 0.5 h. In short, it runs like this: as §1
A further data set concerns the target Translocator protein (Rattus norvegicus, UniProt P16257). Nature of the data set: Displacement of [3H]PK11195 from TSPO receptor in Wistar rat heart homogenate after 15 mins. It is filed as tissue-based. (In a radioligand displacement assay an active substance lowers the binding of a labelled ligand.)
Data set [4] can be described thus: Metabolic stability in Sprague-Dawley rat brain assessed as compound remaining at 1 to 3 MBq, iv after 30 mins by HPLC analysis. The class given is ADME, organism-based. As to conditions: read-out: Stability.

Sequence of Translocator protein (P16257 whole entry, looked up): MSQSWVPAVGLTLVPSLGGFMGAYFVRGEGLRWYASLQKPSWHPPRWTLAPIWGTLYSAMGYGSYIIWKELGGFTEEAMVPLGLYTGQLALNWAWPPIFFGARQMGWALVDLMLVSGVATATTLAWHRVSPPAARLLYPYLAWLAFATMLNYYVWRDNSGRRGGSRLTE

For the compound `CCN(Cc1ccccc1)C(=O)C1CCCc2c1c1ccccc1n2CC[18F]` (stereo not given), the Drug uptake in the data set with Brain amounted to 0.48 % ID/g; with Rattus norvegicus it was 0.34 % ID/g. Moreover, in data set [1], the remaining at 1 h is 76%. Moreover, the Ratio in data set [2] was 4.3; in data set [3], 3.4.
Turning to `CCN(CC)C(=O)C1Sc2ccccc2-c2c1c1ccccc1n2CCF` (stereo not given), the pKi at Translocator protein was 9.17. Moreover, the remaining at 0.5 h in data set [4] stood at 95%. The results for the Ratio in data set [2] and in data set [3] were 2.16 and 1.42, respectively. In the data set with Rattus norvegicus, this compound yielded a Drug uptake of 0.17 % ID/g.
Regarding `CC(C)N(C(=O)C1CCCc2c1c1ccccc1n2CC[18F])C(C)C` (stereo not given), the results for the Drug uptake in the data set with Brain and in the data set with Rattus norvegicus were 0.48 % ID/g and 0.25 % ID/g, respectively. Besides, the remaining at 1 h in data set [1] is 43%. Besides, the Ratio in data set [2] is listed as 5.11; in data set [3], 2.78.
For the compound `CN(Cc1ccccc1)C(=O)C1CCCc2c1c1ccccc1n2CC[18F]` (stereo not given), the Drug uptake was 0.55 % ID/g in the data set on Brain and 0.34 % ID/g in the data set on Rattus norvegicus. Besides, the remaining at 1 h in data set [1] was found to be 81%. In addition, the Ratio in data set [2] stood at 4.7; in data set [3] it was 3.4.

The values above are taken from ChEMBL document CHEMBL1944627, “[¹⁸F]GE-180: a novel fluorine-18 labelled PET tracer for imaging Translocator protein 18 kDa (TSPO)” (Bioorg Med Chem Lett, 2012).
